Insulin prom act: TRM-6 insulin promoter activation | TRM-6 cells, insulin promoter eGFP reporter, imaging; plate-scaled: unstimulated 0, stimulated control 100 | activation, % at 2 µM | hit rate 0.81% among 130,000;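 active means activation at 2 µM above a set limit, confirmed on inspection of the cell images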;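 further: share of cells whose green reporter signal exceeds an intensity cutoff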
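Material: Human fetal islet-derived TRM-6 cells with tamoxifen-inducible insulin promoter–eGFP reporter | Medium: Low-glucose (5.5 mM) medium with tamoxifen | Probe or stimulus: Tamoxifen inducer, 0.75 µM, in seeding medium | Schedule: Tamoxifen pre-incubation 15 h overnight, then compound exposure 48 h at 37 °C | Detection: High-content imaging of fixed cells with Hoechst nuclear stain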
Numbers without * were called inactive. The entries come from a sample that favours hits as a whole.

SMILES	Insulin prom act
COc1cccc(/C=C/C(=C2/C(=O)N(c3ccccc3)N=C2C)c2ccc(C)cc2)c1OC	-9
Cc1ccc(Cn2nnc(C(=O)Nc3cc(C)ccc3C)c2N)cc1	6
CC(C)CCNC(=O)NC(=O)COC(=O)C1=COCCO1	-78
CCN(CC)CCOc1cccc(C(C)C)c1	9
Cc1cccc(-c2csc(N)c2C(=O)OC(C)C)c1	6
COc1cc(-c2nc(S(=O)(=O)c3ccc(Cl)cc3)c(N3CCOCC3)o2)cc(OC)c1OC	114
O=C(Nc1cccc2ccccc12)N1CCN(c2ncccn2)CC1	-2
Nc1nc(N2CCN(c3ccc(F)cc3)CC2)n[nH]1	-3
CN(C)c1nc(Nc2ccccc2)nc(Oc2ccc(=O)[nH]n2)n1	5
CCOC(=O)c1cc(C)n(CCCN2CCOCC2)c1C	86*
COC(=O)c1c(-c2ccncc2)csc1NC(=O)c1ccoc1C	-9
CC/C(=C/c1sc2ccccc2[n+]1CC)SC	0
CCC(C)(C)NC(=O)CN(Cc1cccs1)C(=O)CCC(=O)Nc1nccs1	7
COc1ccc(NC(=O)c2sc3nc(Cc4ccccc4)cc(C(F)(F)F)c3c2N)cc1OC	5
O=C1c2cccnc2C(O)N1Cc1ccc(F)cc1 (stereo not drawn)	6
O=C(CCC(=O)N1CCc2ccccc21)N1CCc2ccccc21	569*
CC1(C)CC(=O)C(C=NCC2CCN(C(=O)Cc3ccccc3)CC2)=C(O)C1	-8
CCOC(=O)C1C(=O)N(O)CC1c1cccc(Oc2ccccc2)c1 (stereo not drawn)	-9
N/C(=N\OS(=O)(=O)c1ccc(Br)cc1)c1ccncc1	3
CCc1nnc(NC(=O)/C=C/c2ccco2)s1	-6
COc1cc(/C=N/NC(=O)c2ccoc2C)cc(OC)c1OC	3
COC(=O)[C@@H]1CC[C@H](C)[C@@H](c2ccc(C)cc2)N1C(=O)c1ccc(/C=N/O[C@@H](C)CN2CCCCc3nc(C)c(C)cc32)cc1	0
Cc1cccc(NC(=O)CN2C(=O)N/C(=C/c3ccc(C)o3)C2=O)c1	10
Cn1c(SCCOc2ccccc2Cl)nnc1-c1ccncc1	538*
Cc1ccc(-c2nnn(CC(=O)N(Cc3ccccc3F)C(C(=O)NC3CCCC3)c3ccncc3)n2)o1 (stereo not drawn)	231
SMILES	Insulin prom act
CC(C)(CCl)C(=O)Nc1ccc(C(F)(F)F)cc1	-85
O=C(NCCCN1CCOCC1)c1cc(-c2ccccc2)on1	32
Cc1cc(C)n(CC(O)Cn2c3ccc(Br)cc3c3cc(Br)ccc32)c(=O)n1 (stereo not drawn)	77*
Cc1ccc(NC(=O)CN2c3cccc4cccc(c34)S2(=O)=O)cc1S(=O)(=O)N1CCOCC1	-9
CC(O)CN1CC(O)=C(c2nc3ccccc3s2)C1=N (stereo not drawn)	7
Cc1ccc(/C=C/C(=O)NC2CCCCCCC2)o1	0
CCOP(=O)(OCC)C(C#N)=C1SCN(c2ccc(Cl)cc2)CS1	-3
O=[N+]([O-])c1ccc(N2N=C(c3ccco3)CC2c2ccccc2)cc1 (stereo not drawn)	106
NC(=O)c1ccccc1NS(=O)(=O)c1ccccc1	0
CCOC(=O)/C=C1\NC(=O)C(C)S1 (stereo not drawn)	-4
CCn1cc(C(=O)NCCc2ccccc2)c(=O)c2cc(S(=O)(=O)N3CCCC3)ccc21	0
COc1ccc(-n2c(C)cc(/C=N/Nc3nc(N4CCOCC4)nc(N4CCOCC4)n3)c2C)cc1	-5
Cc1nnc(SCC(=O)N2CCCCCC2)n(N)c1=O	0
O=C(N/N=C\c1ccc(-c2ccc([N+](=O)[O-])cc2)o1)c1ccc2c(c1)OCO2	-3
COc1ccc(NC(=O)C2CCCN2S(=O)(=O)c2ccc(C)cc2)cc1 (stereo not drawn)	0
Cc1ccc(-n2nc(C)cc2NC(=O)c2ccc(C)s2)cc1	-3
O=C(CN(Cc1cccs1)C(=O)CNS(=O)(=O)c1ccc(F)cc1)NCc1ccco1	171*
CCN(CC)CCn1c(=N)n(CC(O)c2ccco2)c2ccccc21 (stereo not drawn)	508*
CNC(=O)C1C(=S)NC(N)=C(C#N)C1c1ccccc1 (stereo not drawn)	-2
COC(=O)C1=C(C)OC(N)=C(C#N)C1c1c(C)nn(C)c1C (stereo not drawn)	7
COc1ccc(C)cc1NC(=O)NCc1ccc(F)cc1	7
COc1ccccc1NC(=O)CCc1nc(-c2cccs2)no1	83*
COc1ccc2c(c1)-c1ccccc1S(=O)(=O)N2C(C)=O	184*
Cc1ccc(-c2cc(C(=O)N/N=C/c3c(C)nn(C)c3C)c3ccccc3n2)cc1C	5
CCCCCCNCc1c(F)cccc1Cl	-9
SMILES	Insulin prom act
COC(=O)C1C(=O)NCC1c1ccccc1 (stereo not drawn)	243
CCOc1ccccc1C(=O)N(Cc1cccs1)C1CCS(=O)(=O)C1 (stereo not drawn)	8
CCC(CC)c1nnc(NC(=O)CS(=O)(=O)Cc2ccccc2)s1	-43
O=C(O)C1CC(=O)N(c2ccc(OCc3c(F)cccc3Cl)cc2)C1 (stereo not drawn)	0
CC1CCOC2(O1)C(=O)N(CN1CCN(c3ccccc3F)CC1)c1ccccc12 (stereo not drawn)	6
CCCCCNC(=O)c1cc(S(=O)(=O)N2CCCCC2)ccc1F	254*
COc1ccc(NS(=O)(=O)c2ccc(O)c(NC(=O)c3cc4c(C)nn(-c5ccc(F)cc5)c4s3)c2)cc1	-85
O=C1NC(NS(=O)(=O)c2ccc(Cl)cc2)(C(F)(F)F)C(=O)N1c1ccccc1 (stereo not drawn)	7
CC(C)(C)C1(C)OC(=O)C(=Cc2ccc(OCC(=O)Nc3ccccc3)cc2)C(=O)O1 (stereo not drawn)	-8
Cc1nc(N2CCN(S(=O)(=O)c3ccccc3)CC2)c2cc(-c3ccccc3)sc2n1	81*

Compound activity (PubChem BioAssay)
